Assay results as given in ChEMBL document CHEMBL3352174, “Identification of a New RXRα Antagonist Targeting the Coregulator-Binding Site” (ACS Med Chem Lett, 2014).
The source made the active and inactive calls. The rule behind the calls is not given here.

How the values were obtained:
[1] = biological target: T1, Retinoic acid receptor RXR-alpha (Homo sapiens) (UniProt P19793); test: Antagonist activity against RXRalpha in human pancreatic cancer cells assessed as inhibition of AKT phosphorylation at 5 and 10 uM after 24 hrs by Western blotting method; assay type: cell-based; details: Cancer cell lines
T1 sequence (whole entry): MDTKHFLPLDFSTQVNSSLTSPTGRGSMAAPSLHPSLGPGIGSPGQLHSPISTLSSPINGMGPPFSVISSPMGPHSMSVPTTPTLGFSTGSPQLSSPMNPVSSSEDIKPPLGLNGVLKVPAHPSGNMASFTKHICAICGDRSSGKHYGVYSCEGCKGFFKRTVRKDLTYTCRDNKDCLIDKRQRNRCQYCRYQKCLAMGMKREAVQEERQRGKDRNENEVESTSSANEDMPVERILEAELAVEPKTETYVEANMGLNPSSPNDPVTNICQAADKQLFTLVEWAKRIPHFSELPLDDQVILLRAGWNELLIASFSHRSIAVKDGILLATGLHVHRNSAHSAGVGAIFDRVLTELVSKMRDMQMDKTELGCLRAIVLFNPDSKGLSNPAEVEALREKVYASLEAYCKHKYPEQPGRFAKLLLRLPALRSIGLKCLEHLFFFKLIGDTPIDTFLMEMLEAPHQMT

[2] = biological target: T2, Estrogen receptor (Homo sapiens) (UniProt P03372); test: Antagonist activity against estrogen receptor ligand binding domain (unknown origin) expressed in human MCF7 cells assessed as inhibition of propyl pyrazole-induced receptor transactivation at 10 uM after 18 hrs by luciferase reporter gene based mammalian one-hybrid assay; assay type: cell-based
T2 sequence (whole entry): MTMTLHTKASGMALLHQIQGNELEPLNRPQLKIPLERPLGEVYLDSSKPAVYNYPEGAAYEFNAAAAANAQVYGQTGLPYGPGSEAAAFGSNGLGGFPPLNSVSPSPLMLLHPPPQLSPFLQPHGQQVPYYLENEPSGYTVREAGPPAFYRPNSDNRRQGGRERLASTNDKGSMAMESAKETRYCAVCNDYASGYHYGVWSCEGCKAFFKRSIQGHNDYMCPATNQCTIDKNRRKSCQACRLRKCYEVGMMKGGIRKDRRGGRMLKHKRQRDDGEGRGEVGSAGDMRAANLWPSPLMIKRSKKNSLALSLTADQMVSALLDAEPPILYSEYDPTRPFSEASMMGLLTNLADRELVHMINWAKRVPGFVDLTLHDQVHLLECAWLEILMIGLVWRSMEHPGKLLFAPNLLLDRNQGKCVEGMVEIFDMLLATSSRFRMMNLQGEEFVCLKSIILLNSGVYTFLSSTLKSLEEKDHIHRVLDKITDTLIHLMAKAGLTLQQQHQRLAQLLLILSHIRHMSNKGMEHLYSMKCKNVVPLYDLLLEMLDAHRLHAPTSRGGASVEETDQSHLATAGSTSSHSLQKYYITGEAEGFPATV
Summary of the method: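 MCF-7 cells co-transfected with pG5-Luc and the pBind-LBD fusion: Nur77, RARγ or ER. Agonists were all-trans-RA 10⁻⁷ M for RARγ and Nur77, and propyl pyrazole triol 10 μM for ER. Compound at 10 μM for 18 h. Dual-luciferase read-out normalized to Renilla. Mean ± SD.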

A549 = test: Induction of apoptosis in TNFalpha-stimulated human A549 cells assessed as PARP cleavage at 5 and 10 uM pre-treated for 24 hrs before TNFalpha addition in presence of RXRalpha siRNA by immunoblotting method; assay type: functional, cell-based
Summary of the method: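 A549 cells were transfected with RXRα siRNA or control siRNA for 48 h. They were then treated with compound for 24 h, followed by TNFα (20 ng/mL) for 30 min. Lysates were analyzed by Western blot for AKT activation and PARP cleavage.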

[3] = biological target: T3, Oxysterols receptor LXR-alpha (Homo sapiens) (UniProt Q13133); test: Antagonist activity against LXRalpha ligand binding domain (unknown origin) expressed in human MCF7 cells assessed as inhibition of T09-induced receptor transactivation at 10 uM after 18 hrs by luciferase reporter gene based mammalian one-hybrid assay; assay type: cell-based
T3 sequence (whole entry): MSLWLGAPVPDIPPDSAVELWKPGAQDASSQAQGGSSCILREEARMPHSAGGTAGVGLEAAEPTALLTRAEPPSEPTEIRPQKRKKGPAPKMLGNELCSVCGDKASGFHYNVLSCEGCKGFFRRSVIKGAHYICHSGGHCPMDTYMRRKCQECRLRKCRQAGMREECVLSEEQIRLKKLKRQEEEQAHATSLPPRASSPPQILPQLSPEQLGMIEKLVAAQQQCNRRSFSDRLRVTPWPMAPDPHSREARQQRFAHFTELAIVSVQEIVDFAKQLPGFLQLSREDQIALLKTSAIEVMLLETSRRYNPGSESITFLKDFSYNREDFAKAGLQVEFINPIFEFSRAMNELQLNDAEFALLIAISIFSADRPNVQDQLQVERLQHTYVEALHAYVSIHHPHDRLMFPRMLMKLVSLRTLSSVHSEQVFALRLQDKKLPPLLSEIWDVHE

HepG2 = test: Induction of apoptosis in TNFalpha-stimulated human HepG2 cells assessed as PARP cleavage at 5 and 10 uM pre-treated for 24 hrs before TNFalpha addition by immunoblotting method; assay type: functional, cell-based
Summary of the method: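 A549 or HepG2 cells were treated with compound for 24 h, with or without subsequent TNFα (20 ng/mL) for 30 min. Lysates were immunoblotted for PARP cleavage as the apoptosis marker. One of three to five similar experiments shown.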

[4] = biological target: T1, Retinoic acid receptor RXR-alpha (Homo sapiens); test: Antagonist activity against RXRalpha in human PC3 cells assessed as inhibition of AKT phosphorylation at 5 and 10 uM after 24 hrs by Western blotting method; assay type: cell-based; details: PC-3
[5] = biological target: T1, Retinoic acid receptor RXR-alpha (Homo sapiens); test: Antagonist activity against RXRalpha in human colon cancer cells assessed as inhibition of AKT phosphorylation at 5 and 10 uM after 24 hrs by Western blotting method; assay type: cell-based; details: Cancer cell lines
[6] = biological target: Retinoic acid receptor RXR-alpha/oxysterols receptor LXR-alpha (Homo sapiens) (UniProt P19793+Q13133); test: Antagonist activity against RXRalpha/LXRalpha ligand binding domain (unknown origin) expressed in human HEK293T cells assessed as inhibition of 9-cis-RA/T09-induced receptor transactivation at 2 and 10 uM after 18 hrs by luciferase reporter gene based mammalian one-hybrid assay; assay type: cell-based; details: HEK-293T
[7] = biological target: T1, Retinoic acid receptor RXR-alpha (Homo sapiens); test: Antagonist activity against RXRalpha in human A549 cells assessed as inhibition of AKT phosphorylation at 5 and 10 uM after 24 hrs by Western blotting method; assay type: cell-based
Summary of the method: (§1)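 A549 or HepG2 cells were exposed to compound for 24 h, then with or without TNFα (20 ng/mL) for 30 min more. Lysates were immunoblotted for AKT activation. One of three to five similar experiments shown.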

[8] = biological target: T1, Retinoic acid receptor RXR-alpha (Homo sapiens); test: Antagonist activity against Myc-tagged RXRalpha ligand binding domain (unknown origin) expressed in human MCF7 cells assessed as inhibition of 9-cis-RA-induced receptor transactivation at 10 uM after 18 hrs by luciferase reporter gene based mammalian one-hybrid assay; assay type: cell-based
Summary of the method: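 MCF-7 cells co-transfected with pG5-Luc reporter and pBind-RXRα-LBD. […] Read-out was dual-luciferase, with firefly normalized to Renilla for transfection efficiency. Single-concentration tests used 10 μM. Mean ± SD.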

[9] = biological target: T1, Retinoic acid receptor RXR-alpha (Homo sapiens); test: Antagonist activity against RXRalpha in human HepG2 cells assessed as inhibition of AKT phosphorylation at 5 and 10 uM after 24 hrs by Western blotting method; assay type: cell-based; summary of the method: as §1

inhibition [1]: Active
inhibition [2]: inactive
inhibition [3]: Active
inhibition [4]: Active
inhibition [5]: Active
inhibition [6]: inactive
inhibition [7]: Dose-dependent effect
inhibition [8]: Active
inhibition [9]: Dose-dependent effect
Structure (SMILES): Cc1cc(=O)oc2c(/C=N/NC(=O)CSc3nc4ccccc4s3)c(O)ccc12
Activity (A549): inactive
Activity (HepG2): Active
